One block for each molecule: values may come before it.
Key:
[1] = Half life in mouse at 1 mg/kg, iv and 2 mg/kg, po; type: ADME, organism-based; settings: in vivo
Method in brief: (§1)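 Formulated at 0.2 mg/mL in ethanol/PEG/water (10:40:50). Dosed 1 mg/kg IV and 2 mg/kg PO, n = 3 per route. Blood was protein-precipitated with acetonitrile and drug concentration measured by LC/MS/MS.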

[2] = Clearance in mouse at 1 mg/kg, iv and 2 mg/kg, po; type: ADME, organism-based; settings: in vivo; method in brief: as §1
[3] = Cmax in mouse at 1 mg/kg, iv and 2 mg/kg, po; type: ADME, organism-based; settings: in vivo; method in brief: as §1
[4] = Bioavailability in mouse at 1 mg/kg, iv and 2 mg/kg, po; type: ADME, organism-based; settings: in vivo; method in brief: as §1
[5] = Volume of distribution at steady state in mouse at 1 mg/kg, iv and 2 mg/kg, po; type: ADME, organism-based; settings: in vivo, read-out: Vdss; method in brief: as §1
[6] = biological target: Hydroxycarboxylic acid receptor 2 (Homo sapiens) (UniProt Q8TDS4); assay: Serum shift in 3H-niacin binding to GPR109A receptor with 4% human serum
Sequence of Hydroxycarboxylic acid receptor 2 (Homo sapiens) (Q8TDS4 whole entry): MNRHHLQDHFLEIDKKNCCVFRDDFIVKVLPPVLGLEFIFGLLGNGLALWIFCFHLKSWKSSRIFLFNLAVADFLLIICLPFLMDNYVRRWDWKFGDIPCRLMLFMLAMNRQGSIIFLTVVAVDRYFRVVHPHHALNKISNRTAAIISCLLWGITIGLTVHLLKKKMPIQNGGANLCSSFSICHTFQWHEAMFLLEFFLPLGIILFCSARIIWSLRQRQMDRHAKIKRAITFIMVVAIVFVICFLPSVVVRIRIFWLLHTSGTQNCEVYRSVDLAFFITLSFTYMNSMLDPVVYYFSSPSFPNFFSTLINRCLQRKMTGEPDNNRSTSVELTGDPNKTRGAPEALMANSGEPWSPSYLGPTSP

Cytochrome P450 2C9 = Cytochrome P450 2C9 (Homo sapiens, UniProt P11712); assay: Inhibition of CYP2C9 in human liver microsomes; type: ADME, Microsome
Sequence of Cytochrome P450 2C9 (P11712 whole entry): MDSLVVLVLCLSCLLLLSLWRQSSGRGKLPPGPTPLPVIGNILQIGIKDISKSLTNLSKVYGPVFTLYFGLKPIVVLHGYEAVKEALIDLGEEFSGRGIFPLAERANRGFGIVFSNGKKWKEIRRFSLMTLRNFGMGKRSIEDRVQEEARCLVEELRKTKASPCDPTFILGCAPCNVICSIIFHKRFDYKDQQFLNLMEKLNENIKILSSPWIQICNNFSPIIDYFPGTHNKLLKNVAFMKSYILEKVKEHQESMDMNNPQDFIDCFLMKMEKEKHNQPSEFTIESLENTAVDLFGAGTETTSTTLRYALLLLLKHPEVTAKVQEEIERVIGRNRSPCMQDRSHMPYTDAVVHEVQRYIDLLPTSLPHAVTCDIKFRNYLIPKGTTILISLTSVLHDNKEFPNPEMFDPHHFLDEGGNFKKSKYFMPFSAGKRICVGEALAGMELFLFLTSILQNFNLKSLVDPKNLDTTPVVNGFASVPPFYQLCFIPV

Cytochrome P450 2C8 = biological target: T1, Cytochrome P450 2C8 (Homo sapiens, UniProt P10632); assay: Inhibition of CYP2C8 in human liver microsomes; type: ADME, Microsome
T1 sequence (P10632 whole entry): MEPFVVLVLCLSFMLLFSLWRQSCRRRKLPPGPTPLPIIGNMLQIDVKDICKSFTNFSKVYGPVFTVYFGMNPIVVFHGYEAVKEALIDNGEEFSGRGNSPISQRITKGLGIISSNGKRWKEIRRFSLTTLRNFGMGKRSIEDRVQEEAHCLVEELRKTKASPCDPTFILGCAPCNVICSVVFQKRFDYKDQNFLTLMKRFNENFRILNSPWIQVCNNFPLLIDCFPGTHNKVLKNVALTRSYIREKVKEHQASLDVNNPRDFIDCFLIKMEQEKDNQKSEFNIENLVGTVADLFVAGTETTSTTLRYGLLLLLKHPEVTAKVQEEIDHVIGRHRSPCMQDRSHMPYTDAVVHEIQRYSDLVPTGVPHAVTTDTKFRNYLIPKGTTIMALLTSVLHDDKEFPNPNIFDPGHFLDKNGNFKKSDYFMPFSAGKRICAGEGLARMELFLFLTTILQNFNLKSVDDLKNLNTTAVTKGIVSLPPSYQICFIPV
Method in brief: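 Human liver microsomes with taxol as substrate and montelukast as positive control. IC50 determined.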

Adipocyte = assay: Inhibition of lipolysis in human adipocytes assessed as free glycerol level; type: functional, cell-based
Method in brief: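 Lipolysis in human adipocytes; free glycerol release measured and used to calculate IC50.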

[7] = Volume of distribution at steady state in rat at 1 mg/kg, iv and 2 mg/kg, po; type: ADME, organism-based; settings: in vivo, read-out: Vdss; method in brief: as §1
[8] = Bioavailability in rat at 1 mg/kg, iv and 2 mg/kg, po; type: ADME, organism-based; settings: in vivo; method in brief: as §1
[9] = Half life in rat at 1 mg/kg, iv and 2 mg/kg, po; type: ADME, organism-based; settings: in vivo; method in brief: as §1
[10] = Cmax in rat at 1 mg/kg, iv and 2 mg/kg, po; type: ADME, organism-based; settings: in vivo; method in brief: as §1
[11] = Clearance in rat at 1 mg/kg, iv and 2 mg/kg, po; type: ADME, organism-based; settings: in vivo; method in brief: as §1

half-life [1]: 3.5 h
clearance [2]: 17 mL/min/kg
Cmax [3]: 480 nM
bioavailability [4]: 21%
Vd [5]: 3.56 L/kg
serum shift [6]: 70
SMILES: O=C(CCc1cnn(-c2ccc(O)cc2)c1)Nc1ccccc1C(=O)O

serum shift [6]: 40
IC50 (Cytochrome P450 2C9): 15 µM
SMILES: O=C(CCc1cnn(-c2ccccc2)c1)Nc1ccccc1C(=O)O

serum shift [6]: 30
SMILES: CC(Cc1ccn(-c2ccc(O)cn2)n1)C(=O)NC1=C(C(=O)O)CCC(c2cc(F)c(F)c(F)c2)C1 (stereo unspecified)

IC50 (Cytochrome P450 2C8): 34 µM
IC50 (Adipocyte): 0.06 µM
serum shift [6]: 60
IC50 (Cytochrome P450 2C9): 22 µM
SMILES: Cc1c(CC(C)C(=O)Nc2ccccc2C(=O)O)cnn1-c1ccc(O)cc1 (stereo unspecified)

serum shift [6]: 900
SMILES: CC(Cc1ccn(-c2ccc(O)cn2)n1)C(=O)NC1=C(C(=O)O)CCCC1 (stereo unspecified)

IC50 (Adipocyte): 0.08 µM
SMILES: O=C(O)c1cccnc1 [NIACIN]

serum shift [6]: 1000
SMILES: O=C(CCc1ccn(-c2ccc(O)cn2)n1)NC1=C(C(=O)O)CCCC1

serum shift [6]: 170
SMILES: O=C(CCc1ccn(-c2ccc(O)cn2)n1)Nc1ccccc1C(=O)O

half-life [1]: 3.3 h
clearance [2]: 1.2 mL/min/kg
Cmax [3]: 11500 nM
bioavailability [4]: 46%
Vd [5]: 0.4 L/kg
serum shift [6]: 240
IC50 (Cytochrome P450 2C9): > 50 µM
SMILES: O=C(CCc1cnn(-c2ccc(O)cn2)c1)NC1=C(C(=O)O)CCCC1

serum shift [6]: 110
SMILES: CCCC1CCC(C(=O)O)=C(NC(=O)C(C)Cc2ccn(-c3ccc(O)cn3)n2)C1 (stereo unspecified)

IC50 (Cytochrome P450 2C8): 2.7 µM
IC50 (Cytochrome P450 2C9): 2.5 µM
SMILES: O=C(CCc1ccn(-c2ccccc2)n1)Nc1ccccc1C(=O)O

serum shift [6]: 200
SMILES: CC(Cc1ccn(-c2ccc(O)cn2)n1)C(=O)Nc1ccccc1C(=O)O (stereo unspecified)

IC50 (Cytochrome P450 2C8): 7.7 µM
Vd [7]: 0.53 L/kg
bioavailability [8]: 39%
half-life [9]: 5.5 h
Cmax [10]: 1580 nM
serum shift [6]: 100
clearance [11]: 8.6 mL/min/kg
IC50 (Cytochrome P450 2C9): 23 µM
SMILES: CC(Cc1ccn(-c2ccc(O)cn2)n1)C(=O)NC1=C(C(=O)O)CC(c2cc(F)cc(F)c2)CC1 (stereo unspecified)

Vd [7]: 0.36 L/kg
bioavailability [8]: 4.5%
half-life [9]: 0.74 h
Cmax [10]: 30 nM
serum shift [6]: 30
clearance [11]: 28 mL/min/kg
SMILES: CC(Cc1ccn(-c2ccc(O)cn2)n1)C(=O)NC1=C(C(=O)O)CCC(c2cccc(F)c2F)C1 (stereo unspecified)

Cmax [3]: 930 nM
bioavailability [4]: 4.6%
serum shift [6]: > 5000
SMILES: O=C(CCc1ccc(-c2ccc(O)cc2Cl)cc1)Nc1ccccc1C(=O)O

IC50 (Cytochrome P450 2C8): > 100 µM
half-life [1]: 4.8 h
clearance [2]: 3.5 mL/min/kg
IC50 (Adipocyte): 0.07 µM
Cmax [3]: 4780 nM
bioavailability [4]: 52%
Vd [5]: 0.68 L/kg
serum shift [6]: 50
IC50 (Cytochrome P450 2C9): > 100 µM
SMILES: Cc1c(CC(C)C(=O)NC2=C(C(=O)O)CCCC2)cnn1-c1ccc(O)cc1 (stereo unspecified)

serum shift [6]: 40
SMILES: CC(Cc1ccn(-c2ccc(O)cn2)n1)C(=O)NC1=C(C(=O)O)CCC(c2cccc(F)c2)C1 (stereo unspecified)

serum shift [6]: 290
SMILES: CC(Cc1ccn(-c2ccc(O)cn2)n1)C(=O)NC1=C(C(=O)O)CC[C@@H](C)C1 (stereo partly specified)
